# Test results from article PMC4159095 (Journal of medicinal chemistry, 2013).
# Key:
# SHP2 = experiment: Reversibility test by extensive washing of the enzyme-inhibitor complex; type: biochemical
# H661 cells = experiment: Cell cycle analysis; type: cell-based, human
# GST-SHP2 PTP = experiment: Enzymatic kinetic analyses; type: biochemical; conditions: Cryptotanshinone 25 μM
# [1] = system: myeloid blasts from JMML patients with the PTPN11E76K/+ mutation; experiment: Colony-forming unit assay, GM-CSF; type: cell-based, human; conditions: GM-CSF 1.0 ng/mL, 14 days
# Summary of the method: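 Bone marrow cells or splenocytes from JMML patients carrying PTPN11E76K/+ were plated at 5×10^4 cells/mL in 0.9% methylcellulose IMDM with 30% FBS, glutamine (10^-4 M), β-mercaptoethanol (3.3×10^-5 M) and GM-CSF (1.0 ng/mL), plus test compound at varying doses or matching DMSO. After 14 days at 37°C in 5% CO2, CFU-GM and CFU-M colonies were counted and normalized to DMSO-treated cells. Three patient samples were run in triplicate.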
# U937 cells = experiment: Apoptosis, Annexin V staining, FACS; type: cell-based, human; conditions: 24 hours
# [2] = system: PTPN11E76K/+ mouse embryonic fibroblasts; experiment: MEF cell growth; type: cell-based; conditions: Cryptotanshinone 20 μM
# [3] = system: U937 human lymphoma cells (PTPN11 G60R); experiment: Cell proliferation assay; type: cell-based; conditions: 48 hours
# [4] = system: H661 human lung cancer cells (PTPN11 N58S); experiment: Cell proliferation assay; type: cell-based; conditions: 48 hours
# [5] = system: myeloid progenitors from PTPN11E76K/+ mice; experiment: Colony-forming unit assay, GM-CSF; type: cell-based, mouse; conditions: GM-CSF 1.0 ng/mL, 7 days
# Summary of the method: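 Bone marrow from PTPN11E76K/+/Mx1-Cre+ and PTPN11+/+/Mx1-Cre+ mice was plated at 5×10^4 cells/mL in 0.9% methylcellulose IMDM with 30% FBS, glutamine, β-mercaptoethanol and GM-CSF (1.0 ng/mL), with test compound at varying doses or DMSO. CFU-GM and CFU-M colonies were counted after 7 days at 37°C in 5% CO2 and normalized to colonies from DMSO-treated WT cells. Triplicates, two independent experiments.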
# [6] = system: IL-3-induced activation of Erk, Akt, Jak2, and Stat5; experiment: IL-3 signaling in Ba/F3 cells, immunoblotting; type: cell-based
# Summary of the method: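 Ba/F3 cells were starved overnight in serum- and cytokine-free RPMI 1640, pretreated for 3 h with test compound (20 μM for the time course, graded concentrations for dose response), then stimulated with IL-3 (1.0 ng/mL) for set times or 10 min. RIPA lysates (50 μg protein) were run on 10% SDS-PAGE and immunoblotted for p-Erk, p-Akt, p-Jak2 and p-Stat5 with ECL detection. Blots were reprobed for total proteins; three repeats.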
# [7] = system: WT mouse embryonic fibroblasts; experiment: MEF cell growth; type: cell-based; conditions: Cryptotanshinone 20 μM
# [8] = system: JMML cells (PTPN11E76K/+); experiment: Total cell number in GM-CSF-containing medium; type: cell-based, human
# Hela cells = experiment: HeLa cell growth after control or SHP2 siRNA; type: cell-based; conditions: 24 hours treatment
# Summary of the method: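 HeLa cells were transfected with control or SHP2 siRNA (400 pmoles/8.0×10^5 cells). After 48 h they were exposed to test compound at graded concentrations or DMSO, and cell numbers were determined 24 h later. Treated knockdown and control cells were each normalized to their untreated counterparts. Knockdown was confirmed by anti-SHP2 immunoblot with β-actin as loading control. Triplicates; three experiments.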
# SHP2 PTP domain = experiment: Fluorescence titration; type: binding; conditions: increasing compound concentrations
# Summary of the method: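 Intrinsic tryptophan fluorescence of the GST-fused SHP2 PTP domain (purified), diluted in 20 mM Tris-HCl pH 7.5. Protein level is held constant while test compound is raised stepwise. Spectra are recorded on a luminescence spectrometer, and fluorescence is plotted against log compound concentration (M). The experiment was repeated twice; data are mean±S.E.M. of triplicates.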
# SHP1 = experiment: In vitro phosphatase activity assay, phospho-EGFR peptide substrate; type: biochemical
# [9] = molecular target: T1, SHP2 PTP domain (GST-SHP2 PTP) (Homo sapiens, UniProt Q06124); type: biochemical; conditions: phospho-EGFR peptide substrate
# T1 sequence (Q06124 247-517 limits assumed): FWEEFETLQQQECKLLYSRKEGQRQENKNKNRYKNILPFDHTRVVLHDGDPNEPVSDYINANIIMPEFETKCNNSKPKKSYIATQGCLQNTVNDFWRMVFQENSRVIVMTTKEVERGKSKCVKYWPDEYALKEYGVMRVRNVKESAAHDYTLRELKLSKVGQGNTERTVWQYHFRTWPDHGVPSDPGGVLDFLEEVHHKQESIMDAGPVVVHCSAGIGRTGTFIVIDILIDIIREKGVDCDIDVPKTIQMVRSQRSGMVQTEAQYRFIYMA
# Summary of the method: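 In-house purified GST-SHP2 PTP domain (0.5 μg) was preincubated with test compound at various concentrations for 30 min at room temperature. Buffer: 25 mM Tris-HCl pH 7.4, 50 mM NaCl, 5 mM DTT, 2.5 mM EDTA. EGFR pTyr peptide (DADEpYLIPQQG) was added to 0.2 mM final, then 30°C for 30 min. Released phosphate was detected with Malachite Green, reading OD620 after 10 min.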
compound,measurement,setting,value
C[C@H]1COC2=C1C(=O)C(=O)c1c2ccc2c1CCCC2(C)C [Cryptotanshinone],reversibility of SHP2 inhibition,SHP2,irreversible inhibitor
same,cell cycle effect in H661 cells,H661 cells,G1-S arrest
same,change of Vmax by inhibitor,GST-SHP2 PTP,decreased
same,type of inhibition,GST-SHP2 PTP,mixed-type inhibitor
same,colony formation of JMML myeloid blasts,[1],exquisitely sensitive
same,apoptosis in U937 cells,U937 cells,robust induction of apoptosis
same,cell growth of PTPN11E76K/+ MEFs,[2],decreased cell growth
same,sensitivity of PTPN11E76K/+ MEFs relative to WT,[2],more sensitive
same,cell proliferation of U937 cells,[3],decreased cell proliferation in a dose-dependent manner
same,cell proliferation of H661 cells,[4],decreased cell proliferation in a dose-dependent manner
same,colony-forming capabilities of mutant SHP2-expressing progenitors,[5],significantly reduced
same,tyrosine-phosphorylation of Gab2 and Gab2-SHP2 interaction,[6],markedly decreased
same,"IL-3-induced activation of Erk, Akt, Jak2, and Stat5 (phosphorylation levels)","[6]; 3 hours pretreatment, IL-3 1.0 ng/mL",greatly suppressed
same,cell growth of WT MEFs,[7],decreased cell growth
same,total cell number of JMML cells,[8],greatly decreased
same,proliferation of control siRNA cells,Hela cells,decreased
same,sensitivity of SHP2-depleted cells,Hela cells; SHP2 siRNA,much less sensitive
same,quenching of SHP2 fluorescence,SHP2 PTP domain,strong quenching of SHP2 fluorescence in a dose-dependent manner
Cc1coc2c1C(=O)C(=O)c1c-2ccc2c(C)cccc12 [Tanshinone I],selectivity between SHP2 and SHP1,SHP1,no selectivity between SHP2 and SHP1
same,"SHP2 IC50, fold lower than that of Cryptotanshinone",[9],8.75 fold
Cc1coc2c1C(=O)C(=O)c1c-2ccc2c1CCCC2(C)C [Tanshinone IIA],selectivity between SHP2 and SHP1,SHP1,no selectivity between SHP2 and SHP1
same,"SHP2 IC50, fold lower than that of Cryptotanshinone",[9],8.69 fold
Cc1cccc2c3c(ccc12)C1=C(C(=O)C3=O)[C@@H](C)CO1 [Dihydrotanshinone],selectivity between SHP2 and SHP1,SHP1,no selectivity between SHP2 and SHP1
same,"SHP2 IC50, fold lower than that of Cryptotanshinone",[9],5.71 fold
